Source: ChEMBL document CHEMBL5649170, “Sustained microglial depletion with CSF1R inhibitor impairs parenchymal plaque development in an Alzheimer's disease model” (Nat Commun, 2019)
Active and inactive are the calls of the source. The calls are words filed in the database; no cut-off is given here.

Legend:
[1] = system: Mus musculus; test: Antialzheimer activity in 5XFAD mouse assessed as number of Iba positive cells per FOV in retro spinal cortex at 1200 ppm administered as rodent chow starting from 1.5 months and measured after 7 months (reference value: 473 to 792); assay type: functional; details: route po, time 5.5 months, 4015 h
[2] = system: Mus musculus; test: Prevention of Fcrls gene upregulation in 5XFAD mouse hippocampus at 1200 ppm administered as rodent chow starting from 1.5 months and measured after 7 months by Nanostring analysis; assay type: functional, tissue-based; details: route po, time 5.5 months
[3] = biological target: Tyrosine-protein kinase receptor UFO (Homo sapiens, UniProt P30530); test: Inhibition of AXL (unknown origin)
[4] = biological target: Serine/threonine-protein kinase TBK1 (Homo sapiens, UniProt Q9UHD2); test: Inhibition of TBK1 (unknown origin)
[5] = biological target: Vascular endothelial growth factor receptor 3 (Homo sapiens, UniProt P35916); test: Inhibition of FLT4 (unknown origin)
[6] = system: Mus musculus; test: Antialzheimer activity in 5XFAD mouse assessed as reduction in plaque formation by measuring average plaque volume in somatosensory cortex at 1200 ppm administered as rodent chow starting from 1.5 months and measured after 4 months by immunolabeling based confocal microscopic analysis; assay type: functional; details: route po, time 2.5 months, 1825 h
[7] = Half-life in male rat at 1.13 mg/kg, iv administered as single dose; assay type: ADME, organism-based; details: in vivo
[8] = biological target: Protein kinase C zeta type (Homo sapiens, UniProt Q05513); test: Inhibition of PRKCZ (unknown origin)
[9] = Toxicity in wildtype mouse assessed as distance traveled at 1200 ppm administered as rodent chow for 10 to 24 weeks by Open field test (reference value: 13.381 to 26.996 meter); details: in vivo, po, time 10-24 weeks
[10] = Clearance in female rat at 1.13 mg/kg, iv administered as single dose; assay type: ADME, organism-based; details: in vivo
[11] = Drug concentration in 5XFAD mouse brain at 1200 ppm administered as rodent chow for 10 to 24 weeks; assay type: ADME, tissue-based; details: in vivo, po, time 10-24 weeks, read-out: Ct
Summary of the method: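 WT or 5xFAD mice were started at 1.5 months of age on PLX5622 formulated at 1200 ppm in AIN-76A chow, with control chow as comparison. Feeding ran for 10 or 24 weeks. Terminal plasma and brain drug levels were then measured. Groups were sex-balanced and compared by two-tailed independent t-test.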

[12] = biological target: Ribosomal protein S6 kinase alpha-3 (Homo sapiens, UniProt P51812); test: Inhibition of RPS6KA3 (unknown origin)
[13] = biological target: T1, Macrophage colony-stimulating factor 1 receptor (Mus musculus) (UniProt P09581); test: In vivo inhibition of CSF1R in wildtype mouse assessed as number of S100bteta positive cells per FOV in somatosensory cortex at 1200 ppm administered as rodent chow for 10 to 24 weeks by immunolabelling based confocal microscopic analysis (reference value: 14 to 342); assay type: functional; details: route po, time 10-24 weeks
T1 sequence (whole entry): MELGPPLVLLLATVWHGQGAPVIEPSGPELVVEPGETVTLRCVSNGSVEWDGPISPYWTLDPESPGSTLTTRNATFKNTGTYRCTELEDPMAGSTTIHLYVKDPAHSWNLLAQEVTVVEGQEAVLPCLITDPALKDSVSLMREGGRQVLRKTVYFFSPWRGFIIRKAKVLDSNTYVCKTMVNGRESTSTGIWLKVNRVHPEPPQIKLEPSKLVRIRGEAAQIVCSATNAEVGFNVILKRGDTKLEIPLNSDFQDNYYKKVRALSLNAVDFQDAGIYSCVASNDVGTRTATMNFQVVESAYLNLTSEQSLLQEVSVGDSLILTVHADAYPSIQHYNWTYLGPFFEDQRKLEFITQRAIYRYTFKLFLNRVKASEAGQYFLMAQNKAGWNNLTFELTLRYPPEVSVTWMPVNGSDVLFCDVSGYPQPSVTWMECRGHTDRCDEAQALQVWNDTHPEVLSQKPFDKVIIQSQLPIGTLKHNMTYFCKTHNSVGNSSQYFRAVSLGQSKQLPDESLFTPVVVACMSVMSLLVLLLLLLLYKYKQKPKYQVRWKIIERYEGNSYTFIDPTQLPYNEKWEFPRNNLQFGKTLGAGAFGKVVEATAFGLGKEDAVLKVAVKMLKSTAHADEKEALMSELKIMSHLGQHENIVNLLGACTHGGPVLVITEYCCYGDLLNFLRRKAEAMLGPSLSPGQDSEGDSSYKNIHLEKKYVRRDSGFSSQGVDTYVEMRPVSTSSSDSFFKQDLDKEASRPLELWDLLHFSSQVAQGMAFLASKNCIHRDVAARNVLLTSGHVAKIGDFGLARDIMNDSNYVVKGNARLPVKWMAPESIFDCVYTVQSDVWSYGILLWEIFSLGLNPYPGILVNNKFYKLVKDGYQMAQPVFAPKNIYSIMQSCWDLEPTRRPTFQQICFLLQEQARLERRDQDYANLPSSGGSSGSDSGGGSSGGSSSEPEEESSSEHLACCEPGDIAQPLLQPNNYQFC

[14] = biological target: Aurora kinase A (Homo sapiens, UniProt O14965); test: Inhibition of AURKA (unknown origin)
[15] = Effect on Clec7a gene expression in 5XFAD mouse cortex at 1200 ppm administered as rodent chow starting from 1.5 months and measured after 7 months by RNA-Seq analysis (reference value: 2.323 to 6.756 RPKM); assay type: functional; details: route po, time 5.5 months, 4015 h
Summary of the method: (§1)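 WT and 5xFAD mice were treated with 1200 ppm PLX5622 chow or control chow from 1.5 to 7 months of age. Brains were microdissected into cortex, hippocampus and thalamus, and RNA was extracted from tissue powder. Whole-transcriptome RNA-Seq libraries were sequenced, with n = 4 per group per region (48 samples).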

[16] = biological target: Casein kinase I isoform alpha (Homo sapiens, UniProt P48729); test: Inhibition of CSNK1A1 (unknown origin)
[17] = biological target: PI3-kinase p110-alpha/p85-alpha (Homo sapiens, UniProt P42336); test: Inhibition of PIK3CA/PIK3R1 (unknown origin); assay type: protein-complex assay
[18] = Effect on Clec7a gene expression in 5XFAD mouse hippocampus at 1200 ppm administered as rodent chow starting from 1.5 months and measured after 7 months by RNA-Seq analysis (reference value: 4.246 to 7.511 RPKM); assay type: functional; details: route po, time 5.5 months, 4015 h; summary of the method: as §1
[19] = system: Mus musculus; test: Antialzheimer activity in 5XFAD mouse assessed as percent change in claudin-5 intensity of thalamus at 1200 ppm administered as rodent chow starting from 1.5 months and measured after 4 months by immunolabeling analysis relative to control; assay type: functional; details: route po, time 2.5 months, 1825 h
[20] = system: Mus musculus; test: Antialzheimer activity in 5XFAD mouse assessed as average plaque volume in somatosensory cortex at 1200 ppm administered as rodent chow starting from 1.5 months and measured after 7 months by Thio-S staining based confocal microscopic analysis (reference value: 711.144 to 2878.724 microm3); assay type: functional; details: route po, time 5.5 months, 4015 h
[21] = biological target: Tyrosine-protein kinase ZAP-70 (Homo sapiens, UniProt P43403); test: Inhibition of ZAP70 (unknown origin)
[22] = biological target: Ribosomal protein S6 kinase alpha-4 (Homo sapiens, UniProt O75676); test: Inhibition of RPS6KA4 (unknown origin)

Serine/threonine-protein kinase TBK1, sequence (Q9UHD2 whole entry): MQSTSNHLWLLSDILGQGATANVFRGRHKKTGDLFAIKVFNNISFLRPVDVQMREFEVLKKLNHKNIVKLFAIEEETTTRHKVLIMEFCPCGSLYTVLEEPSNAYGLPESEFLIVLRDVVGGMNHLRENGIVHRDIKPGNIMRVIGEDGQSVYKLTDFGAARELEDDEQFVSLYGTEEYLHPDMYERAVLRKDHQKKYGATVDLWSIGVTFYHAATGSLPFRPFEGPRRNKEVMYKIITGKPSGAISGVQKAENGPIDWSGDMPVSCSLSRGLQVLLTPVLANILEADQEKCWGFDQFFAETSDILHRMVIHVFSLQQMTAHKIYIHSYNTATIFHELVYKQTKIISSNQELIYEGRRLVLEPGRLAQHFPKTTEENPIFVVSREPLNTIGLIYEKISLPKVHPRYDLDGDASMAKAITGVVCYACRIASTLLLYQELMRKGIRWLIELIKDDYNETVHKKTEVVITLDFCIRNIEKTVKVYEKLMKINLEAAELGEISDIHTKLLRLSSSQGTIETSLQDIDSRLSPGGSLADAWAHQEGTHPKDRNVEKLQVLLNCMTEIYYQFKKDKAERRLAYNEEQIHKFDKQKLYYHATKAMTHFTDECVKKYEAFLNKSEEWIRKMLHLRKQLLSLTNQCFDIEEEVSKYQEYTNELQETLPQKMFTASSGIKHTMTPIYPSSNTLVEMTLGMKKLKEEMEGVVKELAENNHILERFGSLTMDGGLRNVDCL
Ribosomal protein S6 kinase alpha-3, sequence (P51812 whole entry): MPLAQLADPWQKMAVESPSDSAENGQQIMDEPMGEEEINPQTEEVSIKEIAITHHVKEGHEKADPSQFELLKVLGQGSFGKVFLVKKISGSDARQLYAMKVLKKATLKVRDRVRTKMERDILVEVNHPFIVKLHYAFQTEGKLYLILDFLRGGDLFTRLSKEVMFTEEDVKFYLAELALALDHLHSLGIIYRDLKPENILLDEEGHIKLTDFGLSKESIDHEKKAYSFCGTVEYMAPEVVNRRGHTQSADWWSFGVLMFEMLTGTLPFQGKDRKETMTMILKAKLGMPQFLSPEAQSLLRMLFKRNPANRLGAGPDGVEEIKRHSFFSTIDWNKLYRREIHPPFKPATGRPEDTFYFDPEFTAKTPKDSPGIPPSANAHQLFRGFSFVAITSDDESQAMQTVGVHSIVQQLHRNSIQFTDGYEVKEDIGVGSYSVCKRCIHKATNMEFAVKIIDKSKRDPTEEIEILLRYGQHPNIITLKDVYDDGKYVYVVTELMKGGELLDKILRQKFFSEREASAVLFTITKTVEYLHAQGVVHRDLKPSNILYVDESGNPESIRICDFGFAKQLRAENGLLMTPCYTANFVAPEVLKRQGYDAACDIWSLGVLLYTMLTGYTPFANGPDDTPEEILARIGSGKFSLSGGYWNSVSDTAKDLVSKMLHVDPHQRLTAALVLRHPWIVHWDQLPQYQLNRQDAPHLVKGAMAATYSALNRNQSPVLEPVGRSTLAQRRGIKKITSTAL
Vascular endothelial growth factor receptor 3, sequence (P35916 whole entry): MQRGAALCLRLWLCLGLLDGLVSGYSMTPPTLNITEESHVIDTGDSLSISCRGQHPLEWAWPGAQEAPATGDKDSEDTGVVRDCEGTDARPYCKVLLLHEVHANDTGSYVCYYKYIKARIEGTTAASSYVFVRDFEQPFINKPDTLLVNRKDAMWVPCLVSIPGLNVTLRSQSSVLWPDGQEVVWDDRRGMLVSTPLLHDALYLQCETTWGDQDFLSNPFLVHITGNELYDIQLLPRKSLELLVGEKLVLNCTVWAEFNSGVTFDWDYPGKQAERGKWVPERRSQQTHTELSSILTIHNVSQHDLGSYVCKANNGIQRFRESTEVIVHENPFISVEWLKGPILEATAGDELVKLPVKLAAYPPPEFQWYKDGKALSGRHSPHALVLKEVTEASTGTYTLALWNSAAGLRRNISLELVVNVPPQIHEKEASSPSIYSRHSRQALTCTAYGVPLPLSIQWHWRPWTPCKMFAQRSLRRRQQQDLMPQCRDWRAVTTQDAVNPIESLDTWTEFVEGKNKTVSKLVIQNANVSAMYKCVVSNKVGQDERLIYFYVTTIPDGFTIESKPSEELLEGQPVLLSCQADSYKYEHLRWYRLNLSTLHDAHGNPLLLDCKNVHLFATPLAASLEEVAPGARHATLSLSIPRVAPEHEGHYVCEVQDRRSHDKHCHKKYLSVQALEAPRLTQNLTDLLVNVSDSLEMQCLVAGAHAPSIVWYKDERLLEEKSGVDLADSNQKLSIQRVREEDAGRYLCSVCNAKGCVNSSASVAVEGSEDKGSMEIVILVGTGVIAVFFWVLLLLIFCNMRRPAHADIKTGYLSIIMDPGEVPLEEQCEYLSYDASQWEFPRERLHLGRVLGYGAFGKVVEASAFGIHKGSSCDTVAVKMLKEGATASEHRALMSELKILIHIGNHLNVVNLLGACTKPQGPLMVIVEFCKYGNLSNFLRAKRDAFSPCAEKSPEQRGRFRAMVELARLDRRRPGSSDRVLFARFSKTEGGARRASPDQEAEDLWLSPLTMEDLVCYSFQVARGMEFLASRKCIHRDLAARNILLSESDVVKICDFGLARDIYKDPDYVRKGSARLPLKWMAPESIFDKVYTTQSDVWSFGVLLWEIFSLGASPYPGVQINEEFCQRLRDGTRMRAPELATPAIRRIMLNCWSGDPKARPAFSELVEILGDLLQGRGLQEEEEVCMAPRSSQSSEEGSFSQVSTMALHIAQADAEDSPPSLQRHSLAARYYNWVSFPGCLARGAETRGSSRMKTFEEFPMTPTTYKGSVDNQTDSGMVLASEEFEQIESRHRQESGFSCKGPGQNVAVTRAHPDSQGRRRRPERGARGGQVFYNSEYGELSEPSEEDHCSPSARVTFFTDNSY
Tyrosine-protein kinase ZAP-70, sequence (P43403 whole entry): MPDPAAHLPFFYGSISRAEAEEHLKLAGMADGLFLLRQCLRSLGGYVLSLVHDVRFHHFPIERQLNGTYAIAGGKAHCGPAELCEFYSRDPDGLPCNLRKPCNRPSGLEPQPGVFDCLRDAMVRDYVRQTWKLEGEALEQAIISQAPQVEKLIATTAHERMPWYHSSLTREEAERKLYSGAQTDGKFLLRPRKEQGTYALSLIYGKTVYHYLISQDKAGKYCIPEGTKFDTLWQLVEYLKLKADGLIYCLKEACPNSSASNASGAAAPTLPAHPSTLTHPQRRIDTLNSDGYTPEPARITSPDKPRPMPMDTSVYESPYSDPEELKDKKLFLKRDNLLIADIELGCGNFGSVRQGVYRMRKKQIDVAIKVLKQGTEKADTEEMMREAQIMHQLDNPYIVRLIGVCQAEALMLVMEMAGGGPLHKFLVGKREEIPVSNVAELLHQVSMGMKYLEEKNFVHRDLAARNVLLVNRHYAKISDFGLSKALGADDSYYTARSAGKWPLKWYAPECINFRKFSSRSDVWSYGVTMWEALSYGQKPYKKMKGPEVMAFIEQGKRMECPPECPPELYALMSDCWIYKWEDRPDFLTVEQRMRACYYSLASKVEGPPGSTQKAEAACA
Aurora kinase A, sequence (O14965 whole entry): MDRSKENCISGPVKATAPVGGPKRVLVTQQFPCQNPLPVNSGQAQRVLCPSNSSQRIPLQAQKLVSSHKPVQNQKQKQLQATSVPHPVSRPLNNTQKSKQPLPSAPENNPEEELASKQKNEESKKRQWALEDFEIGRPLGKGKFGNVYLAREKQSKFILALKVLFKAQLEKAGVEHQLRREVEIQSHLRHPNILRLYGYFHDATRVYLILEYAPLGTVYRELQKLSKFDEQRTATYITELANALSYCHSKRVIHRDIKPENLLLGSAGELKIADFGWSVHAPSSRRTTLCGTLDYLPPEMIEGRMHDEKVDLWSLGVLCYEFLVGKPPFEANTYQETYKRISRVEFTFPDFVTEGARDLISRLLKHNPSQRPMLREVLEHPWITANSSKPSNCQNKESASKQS
Tyrosine-protein kinase receptor UFO, sequence (P30530 whole entry): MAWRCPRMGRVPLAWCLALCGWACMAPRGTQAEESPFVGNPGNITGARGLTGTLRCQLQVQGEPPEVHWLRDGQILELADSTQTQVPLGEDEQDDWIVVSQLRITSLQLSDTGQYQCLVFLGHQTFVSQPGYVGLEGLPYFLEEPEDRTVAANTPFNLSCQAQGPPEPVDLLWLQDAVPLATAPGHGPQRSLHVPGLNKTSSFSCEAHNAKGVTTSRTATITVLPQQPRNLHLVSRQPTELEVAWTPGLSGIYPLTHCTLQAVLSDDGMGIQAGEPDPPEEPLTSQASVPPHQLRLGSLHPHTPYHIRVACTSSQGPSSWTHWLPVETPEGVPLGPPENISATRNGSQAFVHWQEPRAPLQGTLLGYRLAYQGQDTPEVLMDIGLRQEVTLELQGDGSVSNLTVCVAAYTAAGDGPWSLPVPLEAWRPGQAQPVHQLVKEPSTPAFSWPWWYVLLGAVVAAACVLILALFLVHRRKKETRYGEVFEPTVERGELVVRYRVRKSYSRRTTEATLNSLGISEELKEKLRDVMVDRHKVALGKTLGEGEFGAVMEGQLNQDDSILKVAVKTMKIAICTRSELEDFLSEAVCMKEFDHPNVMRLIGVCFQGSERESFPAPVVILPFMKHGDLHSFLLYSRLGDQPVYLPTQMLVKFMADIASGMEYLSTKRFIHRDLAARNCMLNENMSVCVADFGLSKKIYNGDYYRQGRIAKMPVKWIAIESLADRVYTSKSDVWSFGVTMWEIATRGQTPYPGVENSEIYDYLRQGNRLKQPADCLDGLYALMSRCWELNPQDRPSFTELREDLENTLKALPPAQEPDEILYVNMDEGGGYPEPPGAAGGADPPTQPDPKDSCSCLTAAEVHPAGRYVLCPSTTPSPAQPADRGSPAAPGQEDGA

## COc1ncc(F)cc1CNc1ccc(Cc2c[nH]c3ncc(C)cc23)c(F)n1 [PLX-5622]
[1]
  Activity: 2
[2]
  Activity: Active
[3]
  IC50: > 1 µM
[4]
  IC50: > 1 µM
[5]
  IC50: > 1 µM
[6]
  Activity: 1533.351 um3
[7]
  half-life: 2.3 h
[8]
  IC50: > 1 µM
[9]
  Activity: 9.067 m
[10]
  clearance: 3.7 mL/min/kg
[11]
  concentration: 3.47 µM
[12]
  IC50: > 1 µM
[13]
  Activity: 270
[14]
  IC50: > 1 µM
[15]
  Activity: 0.051 RPKM
[16]
  IC50: > 1 µM
[17]
  IC50: > 1 µM
[18]
  Activity: 0.239 RPKM
[19]
  Activity: 7.551%
[20]
  Activity: 66.975 um3
[21]
  IC50: > 1 µM
[22]
  IC50: > 1 µM
